ChEMBL document CHEMBL4024762, “Discovery of N-(3-Carbamoyl-5,5,7,7-tetramethyl-5,7-dihydro-4H-thieno[2,3-c]pyran-2-yl)-lH-pyrazole-5-carboxamide (GLPG1837), a Novel Potentiator Which Can Open Class III Mutant Cystic Fibrosis Transmembrane Conductance Regulator (CFTR) Channels to a High Extent” (J Med Chem, 2018)
In brackets after ≈: the same amount, converted by molar mass. Values belong to the molecule of their own block, whether it stands above or below them. Activity calls are given as the source filed them. The rule behind the calls is not given here.

What was measured:
[1] = target: Cystic fibrosis transmembrane conductance regulator (Homo sapiens, UniProt P13569, F508DEL); experiment: (§1) Potentiation of CFTR F508del mutant (unknown origin) expressed in human CFBE41o cells incubated for 10 mins in presence of forskolin measured for 7 secs by YFP halide assay; type: cell-based
Method in brief: (§2)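 CFBE41o- cells (CF bronchial line) transduced by adenovirus with F508del CFTR and YFP (H148Q/I152L/F47L). Cells held 24 h at 27°C, then treated 10 min at room temperature with 10 µM forskolin plus potentiator. YFP fluorescence read for 7 s across addition of NaI buffer (137 mM NaI). Activity = 1-(F/F0).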

[2] = target: T1, Cystic fibrosis transmembrane conductance regulator (Homo sapiens, UniProt P13569, G551D); experiment: (§3) Potentiation of CFTR G551D mutant (unknown origin) expressed in HEK293 cells incubated for 10 mins in presence of forskolin measured for 2 mins by YFP halide assay; type: cell-based
Method in brief: (§4)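 HEK293 cells transfected with the mutant CFTR (G551D, G178R, S549N or R117H) and YFP (H148Q/I152L/F47L), seeded directly after transfection, then 24 h at 37°C. Treated 10 min at room temperature with 10 µM forskolin plus potentiator. Fluorescence read for 2 min across addition of NaI buffer (375 mM NaI). Activity = 1-(F/F0).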

[3] = system: Cystic fibrosis transmembrane conductance regulator (Homo sapiens), P13569 [F508del]; experiment: as §1; type: cell-based; set-up: concentration or dose not given beside the values; method in brief: as §2
[4] = Unbound intrinsic clearance in rat microsomes; type: ADME, Microsome
Method in brief: (§5)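 Intrinsic clearance in liver microsomes or hepatocytes, corrected for non-specific binding using fraction unbound in microsomes (Fu,mic) or in hepatocyte incubations (Fu,inc).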

[5] = system: Cystic fibrosis transmembrane conductance regulator (Homo sapiens), P13569 [G551D]; experiment: as §3; type: cell-based; set-up: concentration or dose not given beside the values; method in brief: as §4
Homo sapiens [6] = organism: Homo sapiens; experiment: Selectivity ratio of EC50 for CFTR G551D mutant (unknown origin) to EC50 for CFTR F508del mutant (unknown origin)
[7] = system: Cystic fibrosis transmembrane conductance regulator (Homo sapiens), P13569 [G178R]; experiment: Potentiation of CFTR G178R mutant (unknown origin) expressed in HEK293 cells incubated for 10 mins in presence of forskolin measured for 2 mins by YFP halide assay relative to ivacaftor; type: cell-based
[8] = target: Voltage-gated inwardly rectifying potassium channel KCNH2 (Homo sapiens, UniProt Q12809); experiment: Inhibition of human ERG by manual patch clamp method
Homo sapiens [9] = experiment: Toxicity in human up to 2000 mg administered as single dose
Canis familiaris = experiment: Unbound clearance in dog at 1 mg/kg, iv; type: ADME, organism-based, Canis lupus familiaris; settings: in vivo
Method in brief: (§6)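 IV PK in rat and dog at 1 mg/kg. Cl, Cl,unb (L/h/kg), Vd (L/kg) and T1/2 (h) were derived from plasma levels.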

[10] = target: T1, Cystic fibrosis transmembrane conductance regulator; experiment: Potentiation of CFTR G551D mutant in primary HBE cells assessed as increase in channel conductivity measured every 2 mins for 20 mins by TECC assay; type: cell-based
Method in brief: (§7)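 TECC on primary epithelia bathed both sides in NaCl Ringer, pH 7.4, at 37°C. Apical amiloride 100 µM; forskolin 10 µM apical and basolateral. One compound concentration per transwell. EC50 derived from the increase in Ieq. Duplicate or triplicate, mean ± SEM; 10 µM CFTRinh-172 used for specificity.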

[11] = Half life in dog at 1 mg/kg, iv; type: ADME, organism-based, Canis lupus familiaris; settings: in vivo; method in brief: as §6
[12] = Volume of distribution in rat at 1 mg/kg, iv; type: ADME, organism-based; settings: in vivo; method in brief: as §6
[13] = Cmax in rat at 300 mg/kg, po; type: ADME, organism-based; set-up: dose 300 mg/kg, route oral; settings: in vivo
Cytochrome P450 2C19 = Cytochrome P450 2C19 (Homo sapiens, UniProt P33261); experiment: Inhibition of CYP2C19 (unknown origin); type: ADME
[14] = AUC in rat at 5 mg/kg, po; type: ADME, organism-based; settings: in vivo
[15] = system: Cystic fibrosis transmembrane conductance regulator (Homo sapiens), P13569 [G551D]; experiment: Potentiation of CFTR G551D mutant in primary HBE cells assessed as increase in channel conductivity measured every 2 mins for 20 mins by TECC assay relative to ivacaftor; type: cell-based
[16] = Unbound intrinsic clearance in human microsomes; type: ADME, Microsome
[17] = Volume of distribution in dog at 1 mg/kg, iv; type: ADME, organism-based, Canis lupus familiaris; settings: in vivo; method in brief: as §6
[18] = Oral bioavailability in dog at 5 mg/kg; type: ADME, organism-based, Canis lupus familiaris; settings: in vivo
Method in brief: (§8)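 F% in rat and dog after a 5 mg/kg PO dose, referenced to the 1 mg/kg IV PK parameters.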

[19] = Unbound intrinsic clearance in human hepatocytes; type: ADME, cell-based, Hepatocyte
[20] = Thermodynamic solubility of the compound at pH 7.4; type: physicochemical; settings: buffer, read-out: Therm_solubility
[21] = system: Cystic fibrosis transmembrane conductance regulator (Homo sapiens), P13569 [S549N]; experiment: Potentiation of CFTR S549N mutant (unknown origin) expressed in HEK293 cells incubated for 10 mins in presence of forskolin measured for 2 mins by YFP halide assay relative to ivacaftor; type: cell-based
[22] = AUC in rat at 300 mg/kg, po; type: ADME, organism-based; settings: in vivo
[23] = Cmax in rat at 5 mg/kg, po; type: ADME, organism-based; set-up: dose 5 mg/kg, route oral; settings: in vivo
[24] = Half life in rat at 1 mg/kg, iv; type: ADME, organism-based; settings: in vivo; method in brief: as §6
[25] = Efflux ratio of permeability in MDCK cells; type: ADME, cell-based, Canis lupus familiaris; settings: dog
Cytochrome P450 2D6 = Cytochrome P450 2D6 (Homo sapiens, UniProt P10635); experiment: Inhibition of CYP2D6 (unknown origin); type: ADME
[26] = Thermodynamic solubility of the compound at pH 3; type: physicochemical; settings: buffer, read-out: Therm_solubility
[27] = Clearance in dog at 1 mg/kg, iv; type: ADME, organism-based, Canis lupus familiaris; settings: in vivo; method in brief: as §6
Cytochrome P450 3A4 = Cytochrome P450 3A4 (Homo sapiens, UniProt P08684); experiment: Inhibition of CYP3A4 (unknown origin); type: ADME
Cytochrome P450 2C9 = Cytochrome P450 2C9 (Homo sapiens, UniProt P11712); experiment: Inhibition of CYP2C9 (unknown origin); type: ADME
Rattus norvegicus = experiment: Unbound clearance in rat at 1 mg/kg, iv; type: ADME, organism-based; settings: in vivo; method in brief: as §6
[28] = system: Cystic fibrosis transmembrane conductance regulator (Homo sapiens), P13569 [F508del]; experiment: Potentiation of CFTR F508del mutant in primary HBE cells assessed as increase in channel conductivity measured every 2 mins for 20 mins by TECC assay; type: cell-based; method in brief: as §7
[29] = system: Cystic fibrosis transmembrane conductance regulator (Homo sapiens), P13569 [R117H]; experiment: Potentiation of CFTR R117H mutant (unknown origin) expressed in HEK293 cells incubated for 10 mins in presence of forskolin measured for 2 mins by YFP halide assay relative to ivacaftor; type: cell-based
[30] = Clearance in rat at 1 mg/kg, iv; type: ADME, organism-based; settings: in vivo; method in brief: as §6
[31] = Permeability across apical to basolateral side in MDCK cells; type: ADME, cell-based, Canis lupus familiaris; settings: dog, read-out: permeability
[32] = Unbound intrinsic clearance in rat hepatocytes; type: ADME, cell-based, Hepatocyte; method in brief: as §5
[33] = Oral bioavailability in rat at 5 mg/kg; type: ADME, organism-based; settings: in vivo; method in brief: as §8
Cytochrome P450 1A2 = target: T2, Cytochrome P450 1A2 (Homo sapiens, UniProt P05177); experiment: Inhibition of CYP1A2 (unknown origin); type: ADME
T2 sequence (P05177 whole entry): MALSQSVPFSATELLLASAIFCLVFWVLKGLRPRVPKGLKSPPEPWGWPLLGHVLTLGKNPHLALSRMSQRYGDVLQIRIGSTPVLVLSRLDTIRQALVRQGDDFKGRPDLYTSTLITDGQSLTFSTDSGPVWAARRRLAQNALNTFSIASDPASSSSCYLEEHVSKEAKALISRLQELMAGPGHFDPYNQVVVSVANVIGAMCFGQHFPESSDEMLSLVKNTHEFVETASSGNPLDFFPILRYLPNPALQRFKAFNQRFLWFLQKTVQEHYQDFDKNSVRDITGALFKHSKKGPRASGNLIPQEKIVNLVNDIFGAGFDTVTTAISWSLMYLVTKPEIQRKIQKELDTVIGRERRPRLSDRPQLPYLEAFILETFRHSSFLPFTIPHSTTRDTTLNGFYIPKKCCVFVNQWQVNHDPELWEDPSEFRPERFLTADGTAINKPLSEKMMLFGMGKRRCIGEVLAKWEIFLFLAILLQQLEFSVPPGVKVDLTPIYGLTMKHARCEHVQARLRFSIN

Homo sapiens [34] = experiment: Toxicity in human up to 800 mg, bid administered for 14 days; settings: 336 h

Sequence of Cystic fibrosis transmembrane conductance regulator (Homo sapiens), P13569 [F508del] (P13569 as listed by the source): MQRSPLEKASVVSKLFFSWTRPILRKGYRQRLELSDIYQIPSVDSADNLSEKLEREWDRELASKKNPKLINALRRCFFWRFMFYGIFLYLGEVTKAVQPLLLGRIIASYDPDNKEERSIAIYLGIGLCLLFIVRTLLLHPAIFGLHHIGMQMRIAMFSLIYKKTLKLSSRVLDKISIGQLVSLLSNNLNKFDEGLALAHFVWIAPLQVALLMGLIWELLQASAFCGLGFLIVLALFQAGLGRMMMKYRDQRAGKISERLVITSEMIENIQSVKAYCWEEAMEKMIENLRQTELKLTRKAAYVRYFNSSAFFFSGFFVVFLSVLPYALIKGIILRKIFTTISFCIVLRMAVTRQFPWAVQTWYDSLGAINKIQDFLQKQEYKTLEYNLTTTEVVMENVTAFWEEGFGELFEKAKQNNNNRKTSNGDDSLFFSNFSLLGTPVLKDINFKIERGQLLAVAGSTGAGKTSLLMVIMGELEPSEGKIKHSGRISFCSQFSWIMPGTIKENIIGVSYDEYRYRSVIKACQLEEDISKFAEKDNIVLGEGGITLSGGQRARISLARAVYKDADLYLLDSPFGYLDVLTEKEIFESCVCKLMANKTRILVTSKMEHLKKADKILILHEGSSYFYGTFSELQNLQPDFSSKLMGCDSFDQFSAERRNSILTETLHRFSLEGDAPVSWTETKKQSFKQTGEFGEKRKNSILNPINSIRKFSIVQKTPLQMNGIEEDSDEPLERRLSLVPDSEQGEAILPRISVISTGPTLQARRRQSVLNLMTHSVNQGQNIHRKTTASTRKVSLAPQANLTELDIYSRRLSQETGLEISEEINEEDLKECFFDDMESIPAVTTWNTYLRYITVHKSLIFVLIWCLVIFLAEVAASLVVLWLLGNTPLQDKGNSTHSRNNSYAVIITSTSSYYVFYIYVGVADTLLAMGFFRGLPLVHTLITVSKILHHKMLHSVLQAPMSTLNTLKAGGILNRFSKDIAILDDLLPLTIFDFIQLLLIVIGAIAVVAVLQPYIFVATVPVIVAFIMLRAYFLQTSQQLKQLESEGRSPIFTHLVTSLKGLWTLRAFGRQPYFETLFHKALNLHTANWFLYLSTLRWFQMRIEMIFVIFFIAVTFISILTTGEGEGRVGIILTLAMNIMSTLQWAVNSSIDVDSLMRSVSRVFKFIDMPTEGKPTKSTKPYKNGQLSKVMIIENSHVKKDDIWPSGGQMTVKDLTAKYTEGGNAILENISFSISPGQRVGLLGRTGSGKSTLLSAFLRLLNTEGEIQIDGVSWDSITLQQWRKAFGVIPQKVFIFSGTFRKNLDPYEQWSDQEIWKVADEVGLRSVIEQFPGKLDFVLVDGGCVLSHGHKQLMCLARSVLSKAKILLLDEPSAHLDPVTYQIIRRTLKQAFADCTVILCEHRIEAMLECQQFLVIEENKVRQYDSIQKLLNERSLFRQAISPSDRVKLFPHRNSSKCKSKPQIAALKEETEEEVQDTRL
Sequence of Cystic fibrosis transmembrane conductance regulator (Homo sapiens, UniProt P13569, F508DEL) (P13569 as listed by the source): as above
Sequence of Cystic fibrosis transmembrane conductance regulator (Homo sapiens), P13569 [G551D] (P13569 whole entry G551D): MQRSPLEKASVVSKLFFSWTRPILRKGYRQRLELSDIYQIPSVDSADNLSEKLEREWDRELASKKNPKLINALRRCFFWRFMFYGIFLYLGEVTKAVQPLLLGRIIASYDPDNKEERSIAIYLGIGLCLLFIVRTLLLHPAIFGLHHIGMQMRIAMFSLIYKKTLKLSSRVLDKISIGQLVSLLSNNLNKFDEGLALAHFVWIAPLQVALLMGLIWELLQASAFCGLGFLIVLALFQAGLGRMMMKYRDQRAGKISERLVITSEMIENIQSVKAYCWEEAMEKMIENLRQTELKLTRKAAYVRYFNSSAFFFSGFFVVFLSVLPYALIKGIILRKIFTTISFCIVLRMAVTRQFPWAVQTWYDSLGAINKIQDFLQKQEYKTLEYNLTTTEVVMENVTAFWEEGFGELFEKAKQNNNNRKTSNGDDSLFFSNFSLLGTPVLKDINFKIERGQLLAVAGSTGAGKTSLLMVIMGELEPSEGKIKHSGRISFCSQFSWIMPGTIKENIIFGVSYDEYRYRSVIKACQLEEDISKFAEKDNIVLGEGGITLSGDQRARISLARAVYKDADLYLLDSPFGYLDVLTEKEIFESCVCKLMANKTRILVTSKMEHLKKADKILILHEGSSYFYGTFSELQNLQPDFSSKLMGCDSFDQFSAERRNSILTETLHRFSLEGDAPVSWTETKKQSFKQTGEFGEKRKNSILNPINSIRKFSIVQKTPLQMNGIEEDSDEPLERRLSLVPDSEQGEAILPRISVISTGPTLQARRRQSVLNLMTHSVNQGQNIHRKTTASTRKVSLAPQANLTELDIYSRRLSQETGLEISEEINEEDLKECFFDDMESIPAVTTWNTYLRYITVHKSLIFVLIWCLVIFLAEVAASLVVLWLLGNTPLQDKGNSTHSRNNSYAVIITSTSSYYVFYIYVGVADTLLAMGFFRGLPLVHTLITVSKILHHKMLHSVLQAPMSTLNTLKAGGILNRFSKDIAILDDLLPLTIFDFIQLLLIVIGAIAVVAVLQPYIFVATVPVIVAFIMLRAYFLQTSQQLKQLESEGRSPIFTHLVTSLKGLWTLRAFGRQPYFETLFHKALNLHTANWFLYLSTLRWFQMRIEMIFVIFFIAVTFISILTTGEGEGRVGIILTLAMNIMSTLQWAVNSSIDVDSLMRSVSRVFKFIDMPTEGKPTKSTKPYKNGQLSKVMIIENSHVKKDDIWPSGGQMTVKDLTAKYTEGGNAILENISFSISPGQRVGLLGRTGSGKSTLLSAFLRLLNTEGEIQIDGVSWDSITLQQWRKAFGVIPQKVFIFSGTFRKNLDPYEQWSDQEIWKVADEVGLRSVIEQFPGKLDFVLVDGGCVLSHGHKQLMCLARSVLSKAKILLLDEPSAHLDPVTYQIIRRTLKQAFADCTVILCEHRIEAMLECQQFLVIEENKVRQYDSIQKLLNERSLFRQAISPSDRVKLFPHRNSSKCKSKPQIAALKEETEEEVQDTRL
T1 sequence (P13569 whole entry G551D): as above
Sequence of Cystic fibrosis transmembrane conductance regulator (Homo sapiens), P13569 [G178R] (P13569 whole entry G178R): as the sequence (P13569 whole entry G551D) above, with G178R, D551G counted along it
Sequence of Voltage-gated inwardly rectifying potassium channel KCNH2 (Q12809 whole entry): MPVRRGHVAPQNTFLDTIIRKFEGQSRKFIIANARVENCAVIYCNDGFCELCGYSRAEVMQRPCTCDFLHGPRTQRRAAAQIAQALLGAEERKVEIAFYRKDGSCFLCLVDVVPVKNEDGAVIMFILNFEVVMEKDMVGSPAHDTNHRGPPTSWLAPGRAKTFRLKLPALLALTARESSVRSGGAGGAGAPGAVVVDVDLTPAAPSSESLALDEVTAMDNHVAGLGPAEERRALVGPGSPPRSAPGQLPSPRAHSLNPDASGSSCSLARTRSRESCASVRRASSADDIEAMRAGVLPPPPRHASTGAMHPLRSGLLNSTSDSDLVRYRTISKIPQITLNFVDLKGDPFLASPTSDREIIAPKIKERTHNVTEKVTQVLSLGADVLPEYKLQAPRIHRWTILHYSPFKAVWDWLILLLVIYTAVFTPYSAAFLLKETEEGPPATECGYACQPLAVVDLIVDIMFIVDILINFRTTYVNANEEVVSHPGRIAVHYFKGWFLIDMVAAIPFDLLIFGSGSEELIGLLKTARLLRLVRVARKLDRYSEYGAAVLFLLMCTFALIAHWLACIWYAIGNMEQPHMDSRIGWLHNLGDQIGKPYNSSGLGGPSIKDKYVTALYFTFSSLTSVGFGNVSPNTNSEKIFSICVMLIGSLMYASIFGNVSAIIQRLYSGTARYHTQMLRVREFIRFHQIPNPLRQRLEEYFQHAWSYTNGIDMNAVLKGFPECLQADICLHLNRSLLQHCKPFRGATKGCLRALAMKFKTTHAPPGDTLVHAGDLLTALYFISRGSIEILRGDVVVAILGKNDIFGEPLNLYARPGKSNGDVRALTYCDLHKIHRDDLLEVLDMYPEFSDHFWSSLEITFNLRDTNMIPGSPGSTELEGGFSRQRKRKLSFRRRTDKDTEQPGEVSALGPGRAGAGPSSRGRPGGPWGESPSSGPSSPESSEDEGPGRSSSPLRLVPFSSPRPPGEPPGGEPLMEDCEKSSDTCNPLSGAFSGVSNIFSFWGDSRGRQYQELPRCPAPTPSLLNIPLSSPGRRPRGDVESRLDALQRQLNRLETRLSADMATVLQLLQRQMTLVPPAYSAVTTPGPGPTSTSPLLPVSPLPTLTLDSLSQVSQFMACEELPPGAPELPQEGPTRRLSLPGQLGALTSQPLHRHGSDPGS
Sequence of Cystic fibrosis transmembrane conductance regulator (Homo sapiens), P13569 [S549N] (P13569 whole entry S549N): as the sequence (P13569 whole entry G551D) above, with S549N, D551G counted along it
Sequence of Cytochrome P450 3A4 (P08684 whole entry): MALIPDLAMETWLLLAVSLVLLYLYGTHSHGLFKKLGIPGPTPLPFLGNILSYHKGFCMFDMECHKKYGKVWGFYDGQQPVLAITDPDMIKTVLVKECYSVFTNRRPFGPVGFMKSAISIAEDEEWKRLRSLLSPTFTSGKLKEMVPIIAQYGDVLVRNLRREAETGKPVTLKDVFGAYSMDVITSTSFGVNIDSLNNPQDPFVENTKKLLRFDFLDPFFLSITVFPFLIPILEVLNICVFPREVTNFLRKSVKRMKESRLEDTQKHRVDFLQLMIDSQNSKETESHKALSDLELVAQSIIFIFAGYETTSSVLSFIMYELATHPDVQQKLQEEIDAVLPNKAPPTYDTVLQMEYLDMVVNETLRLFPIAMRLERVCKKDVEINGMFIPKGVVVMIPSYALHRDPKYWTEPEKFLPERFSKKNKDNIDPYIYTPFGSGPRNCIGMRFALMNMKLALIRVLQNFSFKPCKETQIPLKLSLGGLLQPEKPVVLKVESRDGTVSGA
Sequence of Cystic fibrosis transmembrane conductance regulator (Homo sapiens), P13569 [R117H] (P13569 whole entry R117H): as the sequence (P13569 whole entry G551D) above, with R117H, D551G counted along it

EC50 [1]: 23 nM
Compound: CC1(C)Cc2c(sc(NC(=O)C3(O)CC3)c2C(N)=O)C(C)(C)O1

EC50 [1]: > 10000 nM
Compound: CC1(C)Cc2c(sc(NC(=O)C3CNC(=O)C3)c2C(N)=O)C(C)(C)O1 (stereo not drawn)

EC50 [1]: 467 nM
Compound: CC1(C)Cc2c(sc(NC(=O)c3nnc[nH]3)c2C(N)=O)C(C)(C)O1

EC50 [1]: 13 nM | Activity [3]: 81% | Activity [5]: 73%
Compound: Cc1cc(C(=O)Nc2sc3c(c2C(N)=O)CC(C)(C)OC3(C)C)[nH]n1

EC50 [1]: 15 nM | Activity [3]: 105% | Activity [5]: 57% | EC50 [2]: 1320 nM
Compound: CC1(C)Cc2c(sc(NC(=O)C3(CO)CC3)c2C(N)=O)C(C)(C)O1

EC50 [1]: 2 nM | Activity [3]: 96% | Activity [5]: 77%
Compound: CC1(C)Cc2c(sc(NC(=O)c3[nH]ncc3Cl)c2C(N)=O)C(C)(C)O1

EC50 [1]: 136 nM
Compound: CC1(C)Cc2c(sc(NC(=O)Cc3ccn[nH]3)c2C(N)=O)C(C)(C)O1

Efficacy [7]: 158% | CL free (Canis familiaris): 107 mL/min/kg | EC50 [10]: 181 nM | half-life [11]: 3 h | Vd [12]: 4.8 L/kg | Cmax [13]: 4670 ng/mL | EC50 (Cytochrome P450 2C19): > 100000 nM | AUC [14]: 1540 ng·h/mL | Activity [15]: 200% | CL free [16]: 18.3 mL/min/kg | Vd [17]: 1.4 L/kg | bioavailability [18]: > 100% | CL free [19]: 30 mL/min/kg | solubility thermodynamic [20]: 8.6 µM (≈ 3 µg/mL) | EC50 [1]: 3 nM | Activity [3]: 105% | CL free [4]: 28.3 mL/min/kg | Efficacy [21]: 143% | AUC [22]: 68200 ng·h/mL | Cmax [23]: 331 ng/mL | half-life [24]: 1.84 h | efflux ratio [25]: 2.6 | EC50 (Cytochrome P450 2D6): > 100000 nM | solubility thermodynamic [26]: 11 µM (≈ 3.83 µg/mL) | clearance [27]: 5.33 mL/min/kg | EC50 (Cytochrome P450 3A4): > 100000 nM | EC50 (Cytochrome P450 2C9): > 100000 nM | CL free (Rattus norvegicus): 400 mL/min/kg | Activity [28]: Active | Efficacy [29]: 119% | clearance [30]: 32 mL/min/kg | Activity [5]: 103% | EC50 [2]: 339 nM | Papp A→B [31]: 11 ×10⁻⁶ cm/s | CL free [32]: 95 mL/min/kg | bioavailability [33]: 67% | EC50 (Cytochrome P450 1A2): > 100000 nM
Compound: CC1(C)Cc2c(sc(NC(=O)c3ccn[nH]3)c2C(N)=O)C(C)(C)O1
EC50 [8]: > 33000 nM | Activity (Homo sapiens [9]): Non-Toxic | Activity (Homo sapiens [34]): Non-Toxic

The next lines start with the molecule.

Compound: Cc1[nH]nc(C(=O)Nc2sc3c(c2C(N)=O)CC(C)(C)OC3(C)C)c1Cl
EC50 [1]: 11 nM | EC50 [2]: 199 nM

Compound: NC(=O)c1c(NC(=O)c2ccccc2Cl)sc2c1CCCC2
EC50 [1]: 326 nM | Activity [3]: 71% | CL free [4]: 1400 mL/min/kg | Activity [5]: 18% | EC50 [2]: > 10000 nM

Compound: Cc1ccc(C(=O)Nc2sc3c(c2C(N)=O)CCOC3)s1
EC50 [1]: 778 nM | Activity [3]: 74%

Compound: CC1(C)Cc2c(sc(NC(=O)c3ccccc3O)c2C(N)=O)CO1
EC50 [1]: 13 nM | Activity [3]: 93% | Activity [5]: 51% | EC50 [2]: 490 nM

Compound: CC1(C)Cc2c(sc(NC(=O)c3cccnc3O)c2C(N)=O)C(C)(C)O1
EC50 [1]: 190 nM

Compound: CC(C)(C)CC(O)C(=O)Nc1sc2c(c1C(N)=O)CC(C)(C)OC2(C)C (stereo not drawn)
EC50 [1]: 0.54 nM | Activity [3]: 102% | Activity [5]: 58% | Ratio EC50 (Homo sapiens [6]): 2000

Compound: CC1(C)Cc2c(sc(NC(=O)c3ccccc3NS(C)(=O)=O)c2C(N)=O)C(C)(C)O1
EC50 [1]: 147 nM
